Data as given in ChEMBL document CHEMBL3244424, “Potential anticancer agents. 17. Analogues of methotrexate with a tripeptide side chain” (J Med Chem, 1978).

Experiments:
[1] = tested on: L1210; assay: Antitumor activity against mouse L1210 cells allografted in BDF1 mouse assessed as increase in life span at 50 mg/kg administered 6 times starting 24 hrs post challenge relative to control; type: functional; settings: L1210, 24 h
In short: (§1)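 L1210 leukemia cells, 10^6, inoculated ip; dosing started 24 h after inoculation, given daily as an aqueous solution at pH 8.0-8.4. Survival of treated versus control mice was read out as %ILS = (T/C − 1) × 100.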

[2] = Toxicity in Wistar rat administered as single dose; type: organism-based; settings: in vivo
[3] = tested on: L1210; assay: Antitumor activity against mouse L1210 cells allografted in BDF1 mouse assessed as increase in life span at 40 mg/kg administered 10 times starting 24 hrs post challenge relative to control; type: functional; settings: L1210, 24 h; in short: as §1
[4] = tested on: W256; assay: Antitumor activity against […] cells allografted in rat assessed as tumor growth inhibition at 60 mg/kg administered 14 times starting 7 days post challenge relative to control; settings: W256, 7 days, read-out: TGI
[5] = tested on: W256; assay: Antitumor activity against […] cells allografted in rat assessed as tumor growth inhibition at 18 mg/kg administered 13 times starting 7 days post challenge relative to control; settings: W256, 7 days, read-out: TGI
[6] = tested on: L1210; assay: Antitumor activity against mouse L1210 cells allografted in BDF1 mouse assessed as increase in life span at 33 mg/kg administered 6 times starting 24 hrs post challenge relative to control; type: functional; settings: L1210, 24 h; in short: as §1
[7] = tested on: W256; assay: Antitumor activity against […] cells allografted in rat assessed as tumor growth inhibition at 100 mg/kg administered 13 times starting 7 days post challenge relative to control; settings: W256, 7 days, read-out: TGI
[8] = tested on: L1210; assay: Antitumor activity against mouse L1210 cells allografted in BDF1 mouse assessed as increase in life span at 100 mg/kg administered 8 times starting 24 hrs post challenge relative to control; type: functional; settings: L1210, 24 h; in short: as §1
[9] = tested on: L1210; assay: Antitumor activity against mouse L1210 cells allografted in BDF1 mouse assessed as increase in life span at 100 mg/kg administered 6 times starting 24 hrs post challenge relative to control; type: functional; settings: L1210, 24 h; in short: as §1
[10] = tested on: L1210; assay: Antitumor activity against mouse L1210 cells allografted in BDF1 mouse assessed as increase in life span at 50 mg/kg administered 8 times starting 24 hrs post challenge relative to control; type: functional; settings: L1210, 24 h; in short: as §1
[11] = tested on: L1210; assay: Antitumor activity against mouse L1210 cells allografted in BDF1 mouse assessed as increase in life span at 100 mg/kg administered 7 times starting 24 hrs post challenge relative to control; type: functional; settings: L1210, 24 h; in short: as §1

CC(NC(=O)c1ccc(N(C)Cc2cnc3nc(N)nc(N)c3n2)cc1)C(=O)NC(CCC(=O)O)C(=O)O (stereo not given)
ILS at 50 mg/kg [1]: 19% | LD50 [2]: 500 mg/kg

Nc1nc(N)c2nc(CNc3ccc(C(=O)NCC(=O)NC(CC(=O)O)C(=O)O)cc3)cnc2n1.O (stereo not given)
ILS at 40 mg/kg [3]: 69% | inhibition in vivo at 60 mg/kg [4]: 55% | LD50 [2]: 200 mg/kg

Nc1nc(N)c2nc(CNc3ccc(C(=O)NCC(=O)NC(CCC(=O)O)C(=O)O)cc3)cnc2n1.O (stereo not given)
inhibition in vivo at 18 mg/kg [5]: 30% | ILS at 33 mg/kg [6]: 14% | LD50 [2]: 400 mg/kg

CN(Cc1cnc2nc(N)nc(N)c2n1)c1ccc(C(=O)NCC(=O)NC(CC(=O)O)C(=O)O)cc1.O (stereo not given)
LD50 [2]: 500 mg/kg | inhibition in vivo at 100 mg/kg [7]: 41% | ILS at 100 mg/kg [8]: 40%

CN(Cc1cnc2nc(N)nc(N)c2n1)c1ccc(C(=O)NCC(=O)NC(CCC(=O)O)C(=O)O)cc1.O (stereo not given)
LD50 [2]: 830 mg/kg | ILS at 100 mg/kg [8]: 0%

CN(CC(=O)NC(CCC(=O)O)C(=O)O)C(=O)c1ccc(N(C)Cc2cnc3nc(N)nc(N)c3n2)cc1.O (stereo not given)
LD50 [2]: 1000 mg/kg | ILS at 100 mg/kg [9]: 0%

CC(C)C[C@H](NC(=O)c1ccc(N(C)Cc2cnc3nc(N)nc(N)c3n2)cc1)C(=O)NC(CCC(=O)O)C(=O)O (stereo not given in full)
ILS at 50 mg/kg [10]: 0% | LD50 [2]: 500 mg/kg

CN(Cc1cnc2nc(N)nc(N)c2n1)c1ccc(C(=O)N[C@@H](Cc2ccccc2)C(=O)NC(CC(=O)O)C(=O)O)cc1.O (stereo not given in full)
ILS at 100 mg/kg [11]: 0% | LD50 [2]: 1000 mg/kg

CN(Cc1cnc2nc(N)nc(N)c2n1)c1ccc(C(=O)N[C@@H](Cc2ccccc2)C(=O)NC(CCC(=O)O)C(=O)O)cc1.O (stereo not given in full)
LD50 [2]: 500 mg/kg
